In assay [1] the test system is Cryptococcus neoformans. Nature of the assay: Antifungal activity against Cryptococcus neoformans var. grubii H99 after 48 hrs by serial dilution method. The class given is functional. The method in brief: (§1)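 Broth serial dilution per NCCLS. Medium was RPMI 1640 buffered with 0.165M MOPS, NaHCO3 (0.2%) and NaOH (0.27%). Strains were pre-grown in YPD at 30 °C with shaking. Inoculum 10³ CFU/mL; compounds in DMSO. Plates incubated at 35 °C for 48 h. MIC80 is the concentration giving 80% inhibition.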

A further assay deals with Candida albicans. In words: Antifungal activity against Candida albicans SC5314 after 48 hrs by serial dilution method. The format is functional. The conditions noted are these: SC5314, 48 h. The method in brief: as §1
The subject of assay [2] is Cryptococcus neoformans. In words: Fungicidal activity against Cryptococcus neoformans var. grubii H99 at 16 ug/mL after 48 hrs by time-kill assay. The format is functional, organism-based. Put shortly: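 Exponential-phase H99 cells were washed three times in PBS and resuspended in RPMI 1640 at 2×10^6 cells/mL. After drug was added, cultures were shaken at 200 rpm and 30 °C. Samples were taken at 0, 6, 12, 24 and 48 h, diluted, and plated on SDA agar. Viable counts were read after 48 h at 30 °C.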

The subject of another assay is Cryptococcus gattii. In words: Antifungal activity against Cryptococcus gattii ATCC 14116 after 48 hrs by serial dilution method. Particulars: ATCC 14116, 48 h.
For assay [3], the system named is Cryptococcus neoformans. Nature of the assay: Fungistatic activity against Cryptococcus neoformans var. grubii H99 at 16 ug/mL up to 48 hrs by time-growth curve assay. The format is functional, organism-based. The method in brief: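 Exponential-phase H99 cells were resuspended in fresh RPMI 1640 at 2×10^6 cells/mL, drug was added, and cultures were shaken at 200 rpm and 30 °C. Aliquots were removed and counted at 0, 3, 6, 9, 12, 24 and 48 h. The control received DMSO. Three independent experiments were run.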

Assay [4] deals with Cryptococcus neoformans. Nature of the assay: Antifungal activity against Cryptococcus neoformans var. grubii ATCC 34877 after 48 hrs by serial dilution method. The class given is functional. Particulars: var. grubii ATCC 34877, 48 h. Put shortly:
as §1

The structures appear in SMILES notation. In brackets after ≈: the same amount, converted by molar mass. Activity calls are given as the source filed them. The calls are words filed in the database; no cut-off is given here.

In the case of `Cc1ccc(-c2noc3c2C(=O)c2sccc2C3=O)cc1`, the MIC80 in the assay with Cryptococcus neoformans [1] was 1 µg/mL (≈ 3.39 µM); against Candida albicans it was > 64 µg/mL.
On the same counts, the results for `O=C1c2ccsc2C(=O)c2c(-c3cccs3)noc21` are 2 µg/mL (≈ 6.96 µM) and > 64 µg/mL.
In the case of `OC(Cn1cncn1)(Cn1cncn1)c1ccc(F)cc1F` [FLUCONAZOLE], the MIC80 against Cryptococcus neoformans [1] was determined as 2 µg/mL (≈ 6.53 µM); in the assay on Candida albicans, 0.25 µg/mL (≈ 0.816 µM); in the assay on Cryptococcus gattii, 8 µg/mL (≈ 26.1 µM); in the assay with Cryptococcus neoformans [4] it was 8 µg/mL (≈ 26.1 µM). Also, the result in the assay on Cryptococcus neoformans [2] was inactive. For the same compound, the outcome in the assay with Cryptococcus neoformans [3] was Active.
Regarding `Cc1cccc(-c2noc3c2C(=O)c2sccc2C3=O)c1`, the MIC80 against Cryptococcus neoformans [1] is 1 µg/mL (≈ 3.39 µM); in the assay with Candida albicans, > 64 µg/mL.
The corresponding values for `Cn1cccc1-c1noc2c1C(=O)c1sccc1C2=O` are 4 µg/mL (≈ 14.1 µM) and 16 µg/mL (≈ 56.3 µM).
On the same counts, the results for `COc1ccc(-c2noc3c2C(=O)c2sccc2C3=O)cc1` are 1 µg/mL (≈ 3.21 µM) and > 64 µg/mL.
`C[C@@H](c1ncncc1F)[C@](O)(Cn1cncn1)c1ccc(F)cc1F` [VORICONAZOLE]: the MIC80 with Cryptococcus neoformans [1], against Candida albicans, in the assay on Cryptococcus gattii and with Cryptococcus neoformans [4] was 0.12 µg/mL (≈ 0.344 µM) throughout.
`O=C1c2ccsc2C(=O)c2c(-c3cccc(Cl)c3)noc21`: the MIC80 against Cryptococcus neoformans [1] and in the assay on Candida albicans was > 64 µg/mL throughout.
As for `O=C1c2ccsc2C(=O)c2c(-c3ccncc3)noc21`, the MIC80 against Cryptococcus neoformans [1] came to 0.25 µg/mL (≈ 0.886 µM); in the assay with Candida albicans it was 8 µg/mL (≈ 28.3 µM); against Cryptococcus gattii, 1 µg/mL (≈ 3.54 µM); against Cryptococcus neoformans [4], 0.5 µg/mL (≈ 1.77 µM).
For the compound `O=C1c2ccsc2C(=O)c2c(-c3cccc(Br)c3)noc21`, the MIC80 in the assay on Cryptococcus neoformans [1] and against Candida albicans was > 64 µg/mL throughout.
For `O=C1c2ccsc2C(=O)c2c(-c3ccsc3)noc21`, the MIC80 was 1 µg/mL (≈ 3.48 µM) against Cryptococcus neoformans [1] and > 64 µg/mL in the assay on Candida albicans.

A word on the MIC80: it is the lowest concentration that inhibits either 80% of growth or 80% of the strains tested, depending on the study. Low values mean greater potency, high ones weaker potency.

Source of the values: ChEMBL document CHEMBL4368921, “Discovery of novel simplified isoxazole derivatives of sampangine as potent anti-cryptococcal agents” (2019).
